From PubChem
Only some compounds are listed: those with a hit (about 4.5% of all), similar ones and a draw of the others.
RGS4 inh – RGS4 inhibitors, primary screen, cell-based, HEK293 M3R inducible RGS4, calcium flux; Regulator of G-protein signaling 4 (Homo sapiens), P49798; Fluo-4 calcium flux; active compounds read high; triggered by carbachol at its EC20; B-score at 10 µM; 0.45% of 310,000 active; AID 463165, 2010;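 active = B-score, a plate-corrected calcium signal, over three deviations above library mean, with baseline fluorescence within five deviations of library mean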;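 note: RGS4 expression induced by doxycycline in cells with stable M3 receptor; B-score is computed from the integrated fluorescence ratio over baseline after carbachol; higher B-score means a larger calcium signal and so more RGS4 inhibition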
Target sequence (P49798 whole entry, looked up): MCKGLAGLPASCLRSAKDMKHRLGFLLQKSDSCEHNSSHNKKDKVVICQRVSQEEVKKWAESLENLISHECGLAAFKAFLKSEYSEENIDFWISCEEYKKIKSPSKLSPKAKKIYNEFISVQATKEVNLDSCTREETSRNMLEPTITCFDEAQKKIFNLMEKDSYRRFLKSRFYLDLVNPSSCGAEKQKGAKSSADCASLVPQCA
MrgX1 antag – antagonists of human MrgX1 receptor, primary screen, HEK293 cells, Fluo-4 calcium flux. Mas-related G-protein coupled receptor member X1 (Homo sapiens), Q96LB2. BAM8-22 antagonism; active compounds read low. B-score at 10 µM. 1.3% of 310,000 active. AID 588676, 2011;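 active = calcium-response B-score plate-corrected more than 3 library SD below zero, starting fluorescence within 5 deviations, no agonist response on first addition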;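 note: peak minus trough fluorescence over baseline after final BAM8-22 challenge near maximal dose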
RGS4 act – RGS4 potentiators or activators, primary screen, cell-based, HEK293 M3R inducible RGS4, calcium flux; carbachol calcium flux Fluo4; active compounds read low; B-score at 10 µM; 0.92% of 310,000 active;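 active = B-score of the integrated calcium signal more than 4 SD below the library mean, with starting fluorescence not abnormally high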;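 note: negative B-score means reduced calcium response which marks RGS4 activation or potentiation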
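Assay system: HEK293 FlpIn-TREx cells, stable M3R, doxycycline-inducible RGS4 / Probe or stimulus: carbachol, ECmax concentration / Times: overnight RGS4 induction, 30 min dye load 37 °C, 20 min compound RT / Signal: kinetic calcium fluorescence imaging with Fluo4-AM dye, 2 µM / Measure: Agonist-evoked peak-minus-minimum fluorescence over baseline, integrated ratio, B score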
PHOSPHO1 block – PubChem AID 1565. recombinant PHOSPHO1, absorbance phosphatase assay. inhibition, % at 13.3 µM. 1.1% of 290,000 active; in the data active = inhibition above about 60%
Target sequence (Q8TCT1 whole entry, looked up): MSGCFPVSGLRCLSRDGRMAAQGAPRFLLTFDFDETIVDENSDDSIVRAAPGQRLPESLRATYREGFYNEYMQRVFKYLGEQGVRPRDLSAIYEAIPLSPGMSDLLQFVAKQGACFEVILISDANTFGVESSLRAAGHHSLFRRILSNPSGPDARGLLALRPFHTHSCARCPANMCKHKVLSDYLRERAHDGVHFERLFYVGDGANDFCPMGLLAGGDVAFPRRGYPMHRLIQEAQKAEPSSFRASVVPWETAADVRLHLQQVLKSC
MrgX1 PAM – positive allosteric modulators of MrgX1, primary screen, HEK293 cells, Fluo-4 calcium flux. Mas-related G-protein coupled receptor member X1 (Homo sapiens), Q96LB2. FDSS; active compounds read high. B-score at 10 µM. 0.63% of 310,000 active. AID 588675, 2011;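 active = plate-corrected calcium response at least 3 library SD above typical, normal starting fluorescence, not activating the receptor alone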;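 note: compound read alongside a low EC10 to EC30 dose of BAM8-22 agonist; peak minus trough fluorescence over baseline measured at the second addition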
MrgX1 ag – agonists of human MrgX1 receptor, primary screen, HEK293 cells, Fluo-4 calcium flux | Mas-related G-protein coupled receptor member X1 (Homo sapiens), Q96LB2 | Fluo-4 calcium fluorescence, agonist mode; active compounds read high | B-score at 10 µM | 0.44% of 310,000 active;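 active = calcium response B-score plate-corrected fluorescence ratio at least 3 library SD, with starting fluorescence B-score inside 5 SD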
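System: HEK293 cells stably expressing human MrgX1 receptor; Dosing: test compound in the initial addition of three; Schedule: overnight plating, then 30 min 37 °C plus 30 min room-temperature dye loading; Detection: kinetic calcium dye fluorescence, Fluo-4 NW; Controls: per-plate positive and negative controls for Z′ factor.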
RGS4 activ val – reduced carbachol calcium response, RGS4-induced M3R cells, confirmation, RGS4 activator project, cell-based, HEK293 M3R/RGS4 inducible, calcium flux, duplicate | carbachol calcium flux Fluo4 | 89% of 1,100 active | inhibition, % at 10 µM | shares compounds with RGS4 act;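 active = inhibition above 3 SD of the buffer control wells, cut at about 41% in these data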;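 note: signal is the integrated peak-minus-minimum Fluo4 fluorescence over baseline ratio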
M3R Ca counter – RGS4 activator counter-screen hit in non-induced cells; shares compounds with RGS4 act; HEK293 M3R non-induced RGS4, Fluo4 calcium flux; after carbachol challenge at its EC90; inhibition, % at 10 µM; 82% of 1,100 active; AID 602283;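 active = inhibition exceeding 3 SD of buffer-only control wells, cut at about 26% in these data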;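 note: percent drop in integrated peak-minus-baseline over baseline Fluo4 ratio after carbachol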
Numbers without * were called inactive; i = inactive; / = not tested or not shown.

SMILES	RGS4 inh	MrgX1 antag	RGS4 act	PHOSPHO1 block	MrgX1 PAM	MrgX1 ag	RGS4 activ val	M3R Ca counter
O=C(c1ccco1)N1CCN(c2nc(C3CC3)nc3sc4c(c23)CCCC4)CC1	i	i	-8.5*	-22	i	i	87*	45*
CN1c2ccccc2C(O)=C(C(=S)Nc2ccccc2)S1(=O)=O	i	i	i	-15	i	i	/	/
CCC(C)NCCOc1ccc(C(C)(C)c2ccccc2)cc1 (stereo not drawn)	i	i	-7.8*	26	i	i	79*	34*
Cc1cc2oc(=O)c(CC(=O)NCCCN(C)C)c(C)c2c2occ(C(C)(C)C)c12	i	i	-7.9*	-11	i	i	90*	51*
CC(=O)N1c2ccccc2C(C)CC12CCCCC2 (stereo not drawn)	i	i	-7.8*	-4	i	i	86*	37*
CCOC(=O)CSc1nc(C2CC2)cc(-c2ccc(F)cc2)c1C#N	i	i	-8.5*	52	i	i	66*	0
COc1ccccc1C(=O)C1Nc2ccccc2-c2nnc(SC)nc2O1 (stereo not drawn)	i	i	i	-8	i	i	/	/
CCCCn1c(-c2csc(CC)c2)n[nH]c1=S	i	i	-8*	14	i	i	88*	55*
COc1ccc(C2NC(=O)NC(O)(C(F)(F)F)C2C(=O)c2ccc(F)cc2)cc1 (stereo not drawn)	i	i	-8.8*	-10	i	i	92*	83*
COc1ccc2c(c1)OC(c1ccccc1)(C(F)(F)F)NC2=O (stereo not drawn)	i	i	i	-2	i	i	/	/
Cc1ccc(NC(=O)c2cnc(N3CCN(c4ccccn4)CC3)c3ccccc23)c(Br)c1	i	i	-11*	-22	i	i	91*	76*
Cc1cc(N2C(=O)C(O)=C(C(=O)c3cc4ccccc4o3)C2c2ccc(OC(C)C)cc2)no1 (stereo not drawn)	i	i	i	16	i	i	/	/
CC(C)CNCC(=O)N1c2ccccc2Sc2ccccc21	i	i	-8*	-14	i	i	86*	50*
Cc1nn(-c2ccccc2)c2c1cc1c(=O)n(C)c(=O)nc-1n2-c1ccccc1F	i	i	i	20	i	i	/	/
COc1ccc(N(C(=O)Nc2ccc(Cl)cc2)C2=NCCC2)cc1	i	i	-10*	-39	i	i	78*	38*
O=C(c1cccc(COc2ccc(Cl)cc2Cl)c1)N1CCN(c2ccccn2)CC1	i	i	-7.9*	-3	i	i	94*	80*
CCOC(=O)c1c(NC(C)=O)sc2c(OCC(O)CNC(C)(C)C)c(Br)ccc12 (stereo not drawn)	i	i	-10*	-8	i	i	94*	94*
O=S(=O)(Nc1ccccc1)c1ccc(-c2csnn2)cc1	i	i	-8.4*	8	i	i	63*	84*
CCn1ncc(CN2CCCC(C(=O)c3cccc(OC(C)C)c3)C2)c1C (stereo not drawn)	i	i	-10*	10	i	i	84*	38*
O=C(O)c1ccccc1NS(=O)(=O)c1ccc(NNC(=S)Nc2ccc(OC(F)F)cc2)c([N+](=O)[O-])c1	i	/	-12*	-28	/	/	0	0
CCOC(=O)c1c(C(C)(C)C)oc2ccc(OCC#N)cc12	i	i	-8.8*	-22	i	i	92*	92*
CCNC(=O)CSc1nnc(CN2CCCCCC2=O)n1-c1ccccn1	i	i	i	-10	i	i	/	/
C/C(=N\N=C1\NC(=O)C(CC(=O)NCc2ccccc2)S1)C(C)C (stereo not drawn)	i	i	i	28	i	i	/	/
O=C(CN1CCN(C/C=C/c2ccccc2)CC1)NCc1ccccc1	i	i	i	20	i	i	/	/
O=C(Cn1cnc(S(=O)(=O)N2CCCC2)c1)Nc1cccc(F)c1	i	i	i	-4	i	i	/	/
SMILES	RGS4 inh	MrgX1 antag	RGS4 act	PHOSPHO1 block	MrgX1 PAM	MrgX1 ag	RGS4 activ val	M3R Ca counter
CCOC(=O)CN1C(=O)N[C@@H](CCc2ccccc2)[C@H](C(=O)OC)[C@H]1C	i	i	i	/	i	i	/	/
O=Cc1cn(-c2ccccc2)nc1-c1ccccc1	i	i	i	/	i	i	/	/
Cn1cc(Br)c(C(=O)NNC(=O)Nc2ccccc2C(F)(F)F)n1	i	i	i	37	i	i	/	/
COc1ccc(CN2CCc3ccc(NC(=O)CCc4ccccc4OC)cc3C2)c(O)c1	i	i	-9.3*	34	i	i	90*	71*
O=C(NCC1CCCO1)c1ccc(COc2ccc(F)cc2)o1 (stereo not drawn)	i	i	i	-28	i	i	/	/
Clc1ccccc1Nc1nc(-c2cccnc2)cs1	i	i	i	-17	i	i	/	/
O=C(CCC(=O)OCc1cccc([N+](=O)[O-])c1)Nc1ccccc1Cl	i	i	i	51	i	i	/	/
Cc1cc(C)cc(C(=O)Nn2cnnc2)c1	i	i	i	35	i	i	/	/
COC(=O)N/N=C/c1ccc(Oc2ccccc2)cc1	i	i	i	23	i	i	/	/
Cc1ccc(NC(=O)CN2CCOCC2)cc1	i	i	i	27	i	i	/	/
O=C(CNC(=O)c1ccc(Cl)cc1)c1ccccc1	i	i	i	/	i	i	/	/
CCOC(=O)c1ccc(CNCc2ccccc2)cc1	i	i	-12*	8	i	i	87*	29*
O=C(Nc1ccc(S(=O)(=O)Nc2nccs2)cc1)c1cnc(Cl)c(Cl)c1	i	i	i	20	i	i	/	/
CCc1ccc(NC(=O)c2sc3nc(C)nc(N4CCN(c5ccccn5)CC4)c3c2C)cc1	i	i	-8.5*	27	i	i	64*	84*
CCCCC(=O)NC(=S)Nc1cccc(NC(=O)CC)c1	i	i	i	19	i	i	/	/
